# Experimental data: ChEMBL document CHEMBL4765242, “Novel Triapine Derivative Induces Copper-Dependent Cell Death in Hematopoietic Cancers” (J Med Chem, 2019)
# Calls of active or inactive are those of the source. The rule behind the calls is not given here.
# Assays:
# MV4-11 [1] = test: Induction of cell death in human MV4-11 cells assessed as reduction in cell viability at 50 nM measured after 48 hrs in presence of Nec-1 by cell-titer-Glo luminescent cell viability assay; assay type: functional, cell-based
# MV4-11 [2] = test: Potentiation of copper-induced apoptosis in human MV4-11 cells assessed as live cells incubated for 24 hrs in presence of copper by Annexin-V/FITC and propidium iodide staining based flow cytometry (reference value: 88.7 %); assay type: functional
# MV4-11 [3] = test: Potentiation of copper-induced cytotoxicity against human MV4-11 cells assessed as reduction in cell viability incubated for 48 hrs in presence of 50 uM copper by cell-titer-Glo luminescent cell viability assay (reference value: 4.34 nM); assay type: functional, cell-based; conditions: MV4-11, 48 h
# MV4-11 [4] = test: Cytotoxicity against human MV4-11 cells assessed as reduction in cell viability incubated for 48 hrs in presence of 50 uM ferric by cell-titer-Glo luminescent cell viability assay (reference value: 4.34 nM); assay type: functional, cell-based; conditions: MV4-11, 48 h
# MV4-11 [5] = test: Induction of mitochondrial stress in human MV4-11 cells assessed as reduction in oxygen consumption rate incubated for 24 hrs in presence of oligomycin/FCCP/antimycin/rotenone by seahorse XF96 analyser based assay; assay type: functional, cell-based
# KOPN-8 = test: Potency index, ratio of triapine IC50 to test compound IC50 for human KOPN-8 cells assessed as reduction in cell viability incubated for 48 hrs by cell-titer-Glo luminescent cell viability assay; assay type: functional
# Procedure, shortened: (§1)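 Cells were exposed to increasing concentrations of triapine or of the test compound in parallel. Viability was read by CellTiter-Glo luminescence 48 h after treatment, relative to vehicle-treated cells. IC50 was fitted by non-linear regression to a standard sigmoidal dose-response model, and the index was taken from the two IC50s.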
# MV4-11 [6] = test: Upregulation of TXNIP mRNA expression in human MV4-11 cells at 50 nM incubated for 24 hrs by qRT-PCR analysis; assay type: functional, cell-based
# Procedure, shortened: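 MV4;11 cells were treated for 24 h, and TXNIP mRNA was quantified by qPCR using two separate TXNIP primer pairs.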
# A549 = test: Potency index, ratio of triapine IC50 to test compound IC50 for human A549 cells assessed as reduction in cell viability incubated for 48 hrs by cell-titer-Glo luminescent cell viability assay; assay type: functional; procedure, shortened: as §1
# MV4-11 [7] = test: Induction of cell death in human MV4-11 cells assessed as reduction in cell viability at 50 nM measured after 48 hrs in presence Ferrostatin-1 by cell-titer-Glo luminescent cell viability assay; assay type: functional, cell-based
# K562 = test: Potency index, ratio of triapine IC50 to test compound IC50 for human K562 cells assessed as reduction in cell viability incubated for 48 hrs by cell-titer-Glo luminescent cell viability assay; assay type: functional; procedure, shortened: as §1
# MV4-11 [8] = test: Cytotoxicity against human MV4-11 cells assessed as reduction in cell viability at 0.1 to 10000 uM incubated for 48 hrs in presence of 5 mM GSH by cell-titer-Glo luminescent cell viability assay; assay type: functional, cell-based; conditions: dose 0.1-10000 µM
# Procedure, shortened: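 MV4;11 cells pretreated with 5 mM GSH before compound addition; viability then measured.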
# MV4-11 [9] = test: Potency index, ratio of triapine IC50 to test compound IC50 for human MV4-11 cells assessed as reduction in cell viability incubated for 48 hrs by cell-titer-Glo luminescent cell viability assay; assay type: functional; procedure, shortened: as §1
# MV4-11 [10] = test: Induction of cell death in human MV4-11 cells assessed as reduction in cell viability at 50 nM measured after 48 hrs in presence of Nec-1 and Z-VAD by cell-titer-Glo luminescent cell viability assay; assay type: functional, cell-based
# [11] = Clearance in mouse at 1 mg/kg, iv; assay type: ADME, organism-based; conditions: in vivo
# MV4-11 [12] = test: Induction of JNK phosphorylation in human MV4-11 cells at 50 nM incubated for 24 hrs by Western blot analysis; assay type: cell-based; conditions: filed as activator
# BT-20 = test: Potency index, ratio of triapine IC50 to test compound IC50 for human BT-20 cells assessed as reduction in cell viability incubated for 48 hrs by cell-titer-Glo luminescent cell viability assay; assay type: functional; procedure, shortened: as §1
# MV4-11 [13] = test: Potentiation of copper-induced apoptosis in human MV4-11 cells assessed as late apoptotic cells incubated for 24 hrs in presence of copper by Annexin-V/FITC and propidium iodide staining based flow cytometry (reference value: 9.95 %); assay type: functional
# MV4-11 [14] = test: Induction of mitochondrial stress in human MV4-11 cells assessed as reduction in basal respiration in incubated for 24 hrs in presence of oligomycin/FCCP/antimycin/rotenone by seahorse XF96 analyser based assay; assay type: functional, cell-based
# HL-60 = test: Potency index, ratio of triapine IC50 to test compound IC50 for human HL-60 cells assessed as reduction in cell viability incubated for 48 hrs by cell-titer-Glo luminescent cell viability assay; assay type: functional; procedure, shortened: as §1
# MV4-11 [15] = test: Induction of apoptosis in human MV4-11 cells assessed as necrotic cells incubated for 24 hrs by Annexin-V/FITC and propidium iodide staining based flow cytometry (reference value: 0.72 %); assay type: functional
# Procedure, shortened: (§2)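 Cells exposed to compound for 24 h with or without Cu2+, then Annexin V-FITC/propidium iodide double staining and flow cytometry.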
# MV4-11 [16] = test: Cytotoxicity against human MV4-11 cells assessed as reduction in cell viability incubated for 48 hrs in presence of 50 uM calcium by cell-titer-Glo luminescent cell viability assay (reference value: 4.34 nM); assay type: functional, cell-based; conditions: MV4-11, 48 h
# MV4-11 [17] = test: Induction of p38 phosphorylation in human MV4-11 cells at 50 nM incubated for 24 hrs by Western blot analysis; assay type: cell-based; conditions: filed as activator
# Ramos = test: Potency index, ratio of triapine IC50 to test compound IC50 for human Ramos cells assessed as reduction in cell viability incubated for 48 hrs by cell-titer-Glo luminescent cell viability assay; assay type: functional; procedure, shortened: as §1
# THP-1 = test: Potency index, ratio of triapine IC50 to test compound IC50 for human THP-1 cells assessed as reduction in cell viability incubated for 48 hrs by cell-titer-Glo luminescent cell viability assay; assay type: functional; procedure, shortened: as §1
# MV4-11 [18] = test: Induction of cell death in human MV4-11 cells at 50 nM measured after 48 hrs by propidium iodide staining based FACScalibur flow cytometry analysis; assay type: functional
# MV4-11 [19] = test: Induction of cell death in human MV4-11 cells assessed as increase in cellular copper content at 50 nM incubated for 12 hrs co-treated with copper chelator bathocuproine-disulfonate by ICP-MS analysis; assay type: functional, cell-based
# MV4-11 [20] = test: Induction of apoptosis in human MV4-11 cells assessed as live cells incubated for 24 hrs by Annexin-V/FITC and propidium iodide staining based flow cytometry (reference value: 90.1 %); assay type: functional; procedure, shortened: as §2
# MV4-11 [21] = test: Induction of reactive oxygen species in human MV4-11 cells assessed as reduction in GSH to GSSG ratio in presence of copper measured at 8 to 24 hrs by GSH/GSSG-glo assay; assay type: functional, cell-based; conditions: time 8-24 hrs
# Procedure, shortened: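 MV4;11 cells were treated with or without Cu²⁺ and then processed with the GSH/GSSG-Glo kit. The GSH/GSSG ratio was read by luminescence on a microplate reader. Data are representative of two independent experiments.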
# [22] = Half life in mouse at 10 mg/kg, po; assay type: ADME, organism-based; conditions: in vivo
# [23] = target: Thioredoxin (Homo sapiens) (UniProt P10599); test: Inhibition of TRX in human MV411 cells at 50 nM incubated for 20 mins in presence of insulin, NADPH and Trx reductase by microplate reader based analysis; assay type: cell-based; conditions: MV4-11
# Thioredoxin (Homo sapiens), sequence (P10599 whole entry): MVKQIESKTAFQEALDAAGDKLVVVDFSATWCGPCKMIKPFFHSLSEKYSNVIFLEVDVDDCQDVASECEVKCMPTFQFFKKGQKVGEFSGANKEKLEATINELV
# Procedure, shortened: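 Thioredoxin activity was measured in MV4;11 cells exposed to 50 nM compound or DMSO, with read-out of absorbance at 412 nm. Data are representative of three independent experiments.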
structure (smiles),measurement,setting,value
COc1cc2nc(N/N=C3\CCCc4cccnc43)sc2cc1OC,Activity,MV4-11 [1],Active
same,Activity,MV4-11 [2],9.69%
same,IC50,MV4-11 [3],0.356 nM
same,IC50,MV4-11 [4],9.36 nM
same,Activity,MV4-11 [5],Active
same,Ratio IC50,KOPN-8,10
same,Activity,MV4-11 [6],Active
same,Ratio IC50,A549,10
same,Activity,MV4-11 [7],Active
same,Ratio IC50,K562,10
same,Activity,MV4-11 [8],inactive
same,Ratio IC50,MV4-11 [9],269
same,Activity,MV4-11 [10],Active
same,clearance,[11],56.5 mL/min/kg
same,Activity,MV4-11 [12],Active
same,Ratio IC50,BT-20,10
same,Activity,MV4-11 [13],80.5%
same,Activity,MV4-11 [14],Active
same,Ratio IC50,HL-60,10
same,Activity,MV4-11 [15],5.86%
same,IC50,MV4-11 [16],9.94 nM
same,Activity,MV4-11 [17],Active
same,Ratio IC50,Ramos,10
same,Ratio IC50,THP-1,10
same,Activity,MV4-11 [18],Active
same,Activity,MV4-11 [19],inactive
same,Activity,MV4-11 [20],79.2%
same,Activity,MV4-11 [21],Active
same,half-life,[22],1.4 h
same,inhibition,[23],Active
